Results on 17 compounds are retold here after ChEMBL document CHEMBL1128331, “New antianginal nitro esters with reduced hypotensive activity. Synthesis and pharmacological evaluation of 3-[(nitrooxy)alkyl]-2H-1,3-benzoxazin-4(3H)-ones” (J Med Chem, 1995).

The nature of data set [1]: Partition coefficient (logP). The settings on record: octanol/water. It counts as physicochemical.
Data set [2] is filed under the species Oryctolagus cuniculus. Briefly: Vasorelaxation activity in the isolated endothelium-denuded rabbit aorta. The data set is classed as functional. A digest of the protocol: (§1)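 Endothelium-denuded rabbit aortic strips, precontracted to a stable plateau, then given increasing concentrations cumulatively in the organ chamber; IC50 calculated from the concentration-response curves.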

Data set [3] relates to Rattus norvegicus. In words: Concentration required to reduce mean arterial blood pressure in rat after intravenous administration. It counts as functional. The settings on record: Artery. The method in brief: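 Male Sprague-Dawley rats (350-400 g), urethane 1.25 g/kg ip, tracheal cannula. Carotid catheter records mean arterial pressure continuously; heart rate taken from the pressure wave. Dosing through femoral vein, 1 mL/kg over 20 s. Change expressed as percent of basal; ED20 (dose giving 20% MABP fall) taken from the dose-response curve.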

The species named for data set [4] is Rattus norvegicus. In words: Inhibition of vasopressin-induced ECG changes in rat. The data set is classed as functional. The method in brief: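 Urethane-anesthetized (1.25 g/kg ip) male Sprague-Dawley rats, lead II ECG. Arg8-vasopressin 1 IU/kg iv (1 mL/kg over 20 s) given 10 min after iv drug or vehicle (GTN 1 min before). T-wave rise measured in mV. 8 rats per dose; percent inhibition against mean control; ED50 from dose-effect regression line.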

The species entered for data set [5] is Rattus norvegicus. In words: Selectivity index as the ratio of doses requires to induce a reduction in MABP and that required to prevent ECG changes. It counts as functional. A digest of the protocol: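 Ratio of the iv ED20 for a 20% fall in mean arterial pressure to the iv ED50 for preventing ECG changes, both measured in urethane-anesthetized rats.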
Data set [6] is filed under the species Oryctolagus cuniculus. Briefly: Compound was tested for vasorelaxation activity in the isolated endothelium-denuded rabbit aorta. It counts as functional. The method in brief:
as §1

Data set [7] has as its system Rattus norvegicus. In words: Inhibition of methacholine-induced ECG changes in the anesthetized rat after intravenous administration. The data set is classed as functional. The method in brief:
(§2)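 Urethane-anesthetized male Sprague-Dawley rats, lead II ECG. Methacholine 8.0 µg in 0.02 mL over 1 s delivered into coronary arteries via a tube passed through the right carotid artery into the coronary ostia; S-T elevation measured in mV. Injection repeated at intervals after a single iv or oral dose. Five rats per dose; percent inhibition over basal; ED50.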

Data set [8] relates to Rattus norvegicus. In words: Inhibition of methacholine-induced ECG changes in the anesthetized rat after oral administration. It counts as functional. A digest of the protocol: as §2

As usually defined, the logP is a log measure of how a compound divides between an organic and an aqueous phase. Low values mean lower lipophilicity, high ones higher lipophilicity. A word on the IC50: it is the concentration at which inhibition is half-maximal. Low values mean greater potency in that assay, high ones weaker potency in that assay. The term ED50 denotes the midpoint of the dose-response relation. A low value points to an effect at a small dose. On to `O=C1c2cc([N+](=O)[O-])ccc2OCN1CCO[N+](=O)[O-]`, for which, in data set [1], the logP was 1.57. This compound gave an IC50 in data set [2] of 21 nM. The ED20 in data set [3] was found to be 0.076 mg/kg. Moreover, in data set [4], the ED50 came out at 0.064 mg/kg. Further, the Selectivity index in data set [5] was 1.2.

Turning to `O=C1c2ccc(C(F)(F)F)cc2OCN1CCO[N+](=O)[O-]`, the logP in data set [1] came out at 2.73. In data set [6], this compound registered an IC50 of 220 nM. This compound also showed an ED20 in data set [3] greater than 0.3 mg/kg. Besides, the ED50 in data set [7] is 0.082 mg/kg; in data set [8] it was greater than 0.3 mg/kg; in data set [4], 0.0015 mg/kg. Further, the Selectivity index in data set [5] came to 200.

`CN(C)/C=N/c1ccc2c(c1)C(=O)N(CCO[N+](=O)[O-])CO2`: in data set [2], the 50% inhibitory concentration (IC50) amounted to 640 nM. Also, the ED20 in data set [3] was 1.27 mg/kg. Besides, the ED50 in data set [7] was 0.0171 mg/kg; in data set [8], greater than 0.3 mg/kg. The Selectivity index in data set [5] is 131.

For the compound `O=C1c2ccccc2OCN1CCCCCO[N+](=O)[O-]`, in data set [2], the IC50 was 98 nM. The same compound gave an ED20 in data set [3] of 0.73 mg/kg. Moreover, the Selectivity index in data set [5] came out at 13.

Consider `O=C1c2ccccc2OCN1CCCO[N+](=O)[O-]`, for which it took 77 nM to reach half-maximal inhibition in data set [2] (IC50). Further, the ED50 in data set [7] came out at 0.001 mg/kg.

`Cc1cccc2c1OCN(CCO[N+](=O)[O-])C2=O`: the IC50 in data set [2] is 360 nM. The same compound showed an ED20 in data set [3] of 0.88 mg/kg. It took a dose of 0.0582 mg/kg to reach the 50% effect level in data set [4] (ED50). For the same compound, the Selectivity index in data set [5] is on record as 15.

Turning to `O=C1c2cc(Cl)ccc2OCN1CCO[N+](=O)[O-]`, the logP in data set [1] came out at 2.56. This compound yielded a concentration for half-maximal inhibition (IC50) in data set [2] of 37 nM. In addition, in data set [3], the ED20 turned out to be 0.088 mg/kg. Moreover, the 50% effect level in data set [4] (ED50) was put at a dose of 0.107 mg/kg. Further, in data set [5], the Selectivity index is 0.87.

With `O=C1c2ccc(Cl)cc2OCN1CCO[N+](=O)[O-]`, the log partition coefficient (logP) in data set [1] was 2.56. In data set [2], this compound gave an IC50 of 70 nM. Moreover, in data set [3], the ED20 came out at 0.79 mg/kg. In data set [5], the Selectivity index was 72.

In the case of `Cc1cccc2c1C(=O)N(CCO[N+](=O)[O-])CO2`, in data set [2], the concentration for half-maximal inhibition (IC50) worked out at 125 nM. In data set [3], the ED20 was 0.3 mg/kg. Moreover, the 50% effective dose (ED50) in data set [7] is greater than 0.01 mg/kg; in data set [4] it was 0.0046 mg/kg. For the same compound, the Selectivity index in data set [5] is listed as 65.

`Cc1ccc2c(c1)OCN(CCO[N+](=O)[O-])C2=O` displayed a lipophilicity (logP) in data set [1] of 2.41. Also, it took 110 nM to reach half-maximal inhibition in data set [2] (IC50). For the same compound, in data set [3], the ED20 worked out at 0.22 mg/kg. Also, in data set [5], the Selectivity index is recorded as 17.5.

In the case of `N#Cc1ccc2c(c1)C(=O)N(CCO[N+](=O)[O-])CO2`, the logP in data set [1] amounted to 1.28. The compound also came in with an IC50 in data set [2] of 71 nM. Besides, in data set [3], the ED20 was greater than 0.3 mg/kg. Further, in data set [5], the Selectivity index was 26.

For the compound `COc1ccc2c(c1)C(=O)N(CCO[N+](=O)[O-])CO2`, in data set [1], the logP was determined as 1.83. The IC50 in data set [2] is 230 nM. The ED20 in data set [3] was greater than 1 mg/kg. Moreover, the ED50 in data set [7] came out at 0.013 mg/kg; in data set [8], 0.1 mg/kg; in data set [4], 0.0051 mg/kg. Besides, the Selectivity index in data set [5] was determined as 421.

With `Cc1ccc2c(c1)C(=O)N(CCO[N+](=O)[O-])CO2`, the log partition coefficient (logP) in data set [1] was 2.41. Moreover, in data set [2], the concentration for half-maximal inhibition (IC50) was found to be 35 nM. The compound also registered an ED20 in data set [3] of 0.037 mg/kg. Also, the values for the 50% effective dose (ED50) in data set [7], in data set [8] and in data set [4] were 0.00041 mg/kg, 0.142 mg/kg and 0.006 mg/kg, respectively. Further, in data set [5], the Selectivity index is 8.6.

The compound `COc1ccc2c(c1)OCN(CCO[N+](=O)[O-])C2=O` returned a lipophilicity (logP) in data set [1] of 1.83. In addition, in data set [2], 47 nM corresponded to half-maximal inhibition (IC50). This compound displayed an ED20 in data set [3] of 0.29 mg/kg. Besides, the results for the 50% effective dose (ED50) in data set [7], in data set [8] and in data set [4] were greater than 0.01 mg/kg, greater than 0.3 mg/kg and 0.002 mg/kg, respectively. The Selectivity index in data set [5] came out at 147.

In turn, `O=C(NCCO[N+](=O)[O-])c1cccnc1` [NICORANDIL] came in with an ED20 in data set [3] of 0.16 mg/kg. Moreover, the 50% effective dose (ED50) in data set [7] is 0.047 mg/kg; in data set [8] it was 3 mg/kg; in data set [4], 0.94 mg/kg.

For the compound `O=[N+]([O-])OCC(CO[N+](=O)[O-])O[N+](=O)[O-]` [NITROGLYCERIN], in data set [2], the half-maximal inhibitory concentration (IC50) was 16 nM. Moreover, the ED20 in data set [3] came to 0.0054 mg/kg. Further, the ED50 in data set [7] is 0.036 mg/kg; in data set [4] it was 0.545 mg/kg. Besides, in data set [5], the Selectivity index was determined as 0.01.

In the case of `O=C1c2ccccc2OCN1CCO[N+](=O)[O-]` [SINITRODIL], the logP in data set [1] is 1.85. Further, the 50% inhibitory concentration (IC50) in data set [2] came out at 94 nM. Moreover, the ED20 in data set [3] came out at 0.19 mg/kg. Further, the ED50 in data set [8] was determined as 0.118 mg/kg; in data set [4], 0.0021 mg/kg. For the same compound, in data set [5], the Selectivity index was found to be 90.
